From ChEMBL document CHEMBL1125592, “Calcium channel blocking and positive inotropic activities of ethyl 5-cyano-1,4-dihydro-6-methyl-2-[(phenylsulfonyl)methyl]-4-aryl-3- pyridine-carboxylate and analogues. Synthesis and structure-activity relationships” (J Med Chem, 1991)
Calls of active or inactive are those of the source. No cut-off for these calls is given here.

Columns and labels:
Rattus norvegicus [1] = species: Rattus norvegicus; assay: Compound was tested for the cardiovascular activity in isolated rat heart. Value represents the concentration producing 25% increase in LV + dP/dtmax; NA indicates not active; format: functional
Procedure, shortened: (§1)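 Isolated Langendorff-perfused rat heart. Coronary flow (CF), LV +dP/dtmax and heart rate recorded during exposure to test agent. Value is the concentration giving a 25% rise in CF or in LV +dP/dtmax, mean ± SE. At least two hearts per compound.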

Rattus norvegicus [2] = species: Rattus norvegicus; assay: Cardiovascular activity in isolated rat heart, concentration producing 25% increase in CF (cardiac flow).; format: functional; procedure, shortened: as §1
[3] = target: Voltage-gated L-type calcium channel (Rattus norvegicus, UniProt P22002+Q02485+P27732); assay: Affinity to bind dihydropyridine receptor (DHP receptor) by inhibiting the radioligand [3H]nitrendipine; format: protein assay
Procedure, shortened: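 [3H]nitrendipine displacement, rat brain cortical membranes. Each compound first screened at 1000 nM; if inhibition exceeded 40%, a four- to seven-point curve with unlabeled compound was run. IC50 generally mean of two experiments, each in triplicate. ">1000 nM" means under 40% inhibition of control binding at 1000 nM.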

Rattus norvegicus [4] = species: Rattus norvegicus; assay: Compound was tested for the cardiovascular activity in isolated rat heart. Value represents the concentration producing 25% increase in CF (cardiac flow); NA indicates not active; format: functional; procedure, shortened: as §1
Oryctolagus cuniculus [5] = species: Oryctolagus cuniculus; assay: Vasorelaxant effect at a concentration of 10e-5 M on rabbit aortic rings previously contracted with 50 mM KCl.; format: functional, Aorta; parameters: unit not given here
Procedure, shortened: (§2)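 Rabbit aortic rings precontracted with 50 mM KCl or 1.0 μM norepinephrine, then exposed to increasing concentrations of test agent. Relaxation recorded at each concentration.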

Oryctolagus cuniculus [6] = species: Oryctolagus cuniculus; assay: Vasorelaxant effect at a concentration of 10e-6 M on rabbit aortic rings previously contracted with 1.0 uM Norepinephrine.; format: functional, Aorta; parameters: unit not given here; procedure, shortened: as §2
Oryctolagus cuniculus [7] = species: Oryctolagus cuniculus; assay: Vasorelaxant effect at a concentration of 10e-5 M on rabbit aortic rings previously contracted with 1.0 uM Norepinephrine.; format: functional, Aorta; parameters: unit not given here; procedure, shortened: as §2
Oryctolagus cuniculus [8] = species: Oryctolagus cuniculus; assay: Vasorelaxant effect at a concentration of 10e-7 M on rabbit aortic rings previously contracted with 50 mM KCl.; format: functional, Aorta; parameters: unit not given here; procedure, shortened: as §2
Oryctolagus cuniculus [9] = species: Oryctolagus cuniculus; assay: Vasorelaxant effect at a concentration of 10e-4 M on rabbit aortic rings previously contracted with 50 mM KCl.; format: functional, Aorta; parameters: unit not given here; procedure, shortened: as §2
Oryctolagus cuniculus [10] = species: Oryctolagus cuniculus; assay: Vasorelaxant effect at a concentration of 10e-6 M on rabbit aortic rings previously contracted with 50 mM KCl.; format: functional, Aorta; parameters: unit not given here; procedure, shortened: as §2
Oryctolagus cuniculus [11] = species: Oryctolagus cuniculus; assay: Vasorelaxant effect at a concentration of 10e-4 M on rabbit aortic rings previously contracted with 1.0 uM Norepinephrine.; format: functional, Aorta; parameters: unit not given here; procedure, shortened: as §2
Rattus norvegicus [12] = species: Rattus norvegicus; assay: Cardiovascular activity in isolated rat heart, concentration producing 25% increase in LV + dP/dtmax.; format: functional; procedure, shortened: as §1
Oryctolagus cuniculus [13] = species: Oryctolagus cuniculus; assay: Vasorelaxant effect at a concentration of 10e-7 M on rabbit aortic rings previously contracted with 1.0 uM Norepinephrine.; format: functional, Aorta; parameters: unit not given here; procedure, shortened: as §2
Oryctolagus cuniculus [14] = species: Oryctolagus cuniculus; assay: Vasorelaxant effect at a concentration of 10e-8 M on rabbit aortic rings previously contracted with 50 mM KCl.; format: functional; details: Aorta; procedure, shortened: as §2
Oryctolagus cuniculus [15] = species: Oryctolagus cuniculus; assay: Vasorelaxant effect at a concentration of 10e-8 M on rabbit aortic rings previously contracted with 1.0 uM Norepinephrine.; format: functional; details: Aorta; procedure, shortened: as §2
Oryctolagus cuniculus [16] = species: Oryctolagus cuniculus; assay: Vasorelaxant effect at a concentration of 10e-9 M on rabbit aortic rings previously contracted with 1.0 uM Norepinephrine.; format: functional; details: Aorta; procedure, shortened: as §2
Oryctolagus cuniculus [17] = species: Oryctolagus cuniculus; assay: Vasorelaxant effect at a concentration of 10e-9 M on rabbit aortic rings previously contracted with 50 mM KCl.; format: functional; details: Aorta; procedure, shortened: as §2

| Compound | IC50 [3] [nM] | EC25 (Rattus norvegicus [2]) | EC25 (Rattus norvegicus [12]) | other results |
| --- | --- | --- | --- | --- |
| CCOC(=O)C1=C(C[S+]([O-])c2ccccc2)NC(C)=C(C#N)C1c1cccc([N+](=O)[O-])c1 (stereo in doubt; 32b) |  |  |  | EC25 (Rattus norvegicus [4]): inactive |
| CCO/C(O)=C1\C(CS(=O)(=O)c2ccccc2)=NC(C)=C(C#N)C1c1ccccc1 (stereo not drawn) | 480 |  | 960 nM | Vasorelaxant effect (Oryctolagus cuniculus [5]): 26; Vasorelaxant effect (Oryctolagus cuniculus [6]): 1; Vasorelaxant effect (Oryctolagus cuniculus [7]): 0; EC25 (Rattus norvegicus [4]): inactive; Vasorelaxant effect (Oryctolagus cuniculus [8]): 4; Vasorelaxant effect (Oryctolagus cuniculus [9]): 54; Vasorelaxant effect (Oryctolagus cuniculus [10]): 1; Vasorelaxant effect (Oryctolagus cuniculus [11]): 6; Vasorelaxant effect (Oryctolagus cuniculus [13]): 0 |
| CCOC(=O)C1=C(C[S+]([O-])c2ccccc2)N(CCN(CC)CC)C(C)=C(C#N)C1c1ccccc1C(F)(F)F (stereo not drawn) | > 1000 | 500 nM | 330 nM |  |
| CCO/C(O)=C1\C(CS(=O)(=O)c2ccccc2)=NC(C)=C(C#N)C1c1cccc([N+](=O)[O-])c1 (stereo not drawn) | 300 | 510 nM | 520 nM |  |
| CC1=C(C#N)C(c2ccccc2C(F)(F)F)/C(=C(\O)OCCN(C)Cc2ccccc2)C(C[S+]([O-])c2ccccc2)=N1 (stereo not drawn) | > 1000 | 420 nM | 120 nM |  |
| CCO/C(O)=C1\C(C[S+]([O-])c2ccncc2)=NC(C)=C(C#N)C1c1ccccn1 (stereo not drawn) | > 1000 |  |  | EC25 (Rattus norvegicus [4]): inactive; EC25 (Rattus norvegicus [1]): inactive |
| NITROPRUSSIDE |  |  |  | Vasorelaxant effect (Oryctolagus cuniculus [14]): -4.8; Vasorelaxant effect (Oryctolagus cuniculus [5]; Aorta): 40.4; Vasorelaxant effect (Oryctolagus cuniculus [15]): 0.7; Vasorelaxant effect (Oryctolagus cuniculus [6]; Aorta): 22.8; Vasorelaxant effect (Oryctolagus cuniculus [7]; Aorta): 39.8; Vasorelaxant effect (Oryctolagus cuniculus [16]): -0.003; Vasorelaxant effect (Oryctolagus cuniculus [8]; Aorta): 5.6; Vasorelaxant effect (Oryctolagus cuniculus [17]): -5.9; Vasorelaxant effect (Oryctolagus cuniculus [9]; Aorta): 52.1; Vasorelaxant effect (Oryctolagus cuniculus [10]; Aorta): 22; Vasorelaxant effect (Oryctolagus cuniculus [11]; Aorta): 55.8; Vasorelaxant effect (Oryctolagus cuniculus [13]; Aorta): 7 |
| CCOC(=O)C1=C(C[S+]([O-])c2ccccc2)NC(C)=C(C#N)C1c1ccccc1C(F)(F)F (stereo in doubt; 29a) |  |  |  | EC25 (Rattus norvegicus [4]): inactive |
| CCOC(=O)C1=C(C[S+]([O-])c2ccccc2)NC(C)=C(C#N)C1c1cccc([N+](=O)[O-])c1 (stereo in doubt; 32a) |  |  |  | EC25 (Rattus norvegicus [4]): inactive |
| CCO/C(O)=C1\C(CS(=O)(=O)c2ccncc2)=NC(C)=C(C#N)C1c1ccccn1 (stereo not drawn) | > 1000 |  |  | EC25 (Rattus norvegicus [4]): inactive; EC25 (Rattus norvegicus [1]): inactive |
| CCOC(=O)C1=C(C[S+]([O-])c2ccccc2)NC(C)=C(C#N)C1c1ccccc1C(F)(F)F (stereo in doubt; 29b) | 2800 | 1300 nM | 170 nM |  |
| CC1=C(C#N)C(c2ccccc2C(F)(F)F)/C(=C(\O)OC(C)C)C(CS(=O)(=O)c2ccccc2)=N1 (stereo not drawn) | 390 | <100 nM | inactive |  |
| CC1=C(C#N)C(c2ccccc2C(F)(F)F)/C(=C(\O)OC(C)C)C(CSc2ccccc2)=N1 (stereo not drawn) | 250 |  |  | Vasorelaxant effect (Oryctolagus cuniculus [5]): 30; Vasorelaxant effect (Oryctolagus cuniculus [6]): -2; Vasorelaxant effect (Oryctolagus cuniculus [7]): 8; Vasorelaxant effect (Oryctolagus cuniculus [8]): 0; Vasorelaxant effect (Oryctolagus cuniculus [9]): 74; Vasorelaxant effect (Oryctolagus cuniculus [10]): 2; Vasorelaxant effect (Oryctolagus cuniculus [11]): 9; Vasorelaxant effect (Oryctolagus cuniculus [13]): -1 |

The next lines start with results.

| IC50 [3] [nM] | Compound | EC25 (Rattus norvegicus [2]) | EC25 (Rattus norvegicus [12]) | other results |
| --- | --- | --- | --- | --- |
| 1200 | CCO/C(O)=C1\C(C[S+]([O-])c2ccc(OC)cc2)=NC(C)=C(C#N)C1c1ccccc1C(F)(F)F (stereo not drawn) | 300 nM |  | EC25 (Rattus norvegicus [1]): inactive |
| 109 | CCO/C(O)=C1\C(CS(=O)(=O)c2ccc(OC)cc2)=NC(C)=C(C#N)C1c1ccccc1C(F)(F)F (stereo not drawn) | 300 nM | inactive |  |
| > 1000 | CCO/C(O)=C1\C(C[S+]([O-])c2ccccc2Cl)=NC(C)=C(C#N)C1c1ccccc1C(F)(F)F (stereo not drawn) | 260 nM | 200 nM |  |
| > 1000 | CCO/C(O)=C1\C(C[S+]([O-])c2ccccc2C)=NC(C)=C(C#N)C1c1ccccc1C(F)(F)F (stereo not drawn) | 800 nM | 130 nM |  |
| 120 | CCO/C(O)=C1\C(CS(=O)(=O)c2ccccc2)=NC(C)=C(C#N)C1c1ccccc1C(F)(F)F (stereo not drawn) | 70 nM | 110 nM | Vasorelaxant effect (Oryctolagus cuniculus [5]): 67; Vasorelaxant effect (Oryctolagus cuniculus [6]): 7; Vasorelaxant effect (Oryctolagus cuniculus [7]): 13; Vasorelaxant effect (Oryctolagus cuniculus [8]): 4; Vasorelaxant effect (Oryctolagus cuniculus [9]): 80; Vasorelaxant effect (Oryctolagus cuniculus [10]): 24; Vasorelaxant effect (Oryctolagus cuniculus [11]): 23; Vasorelaxant effect (Oryctolagus cuniculus [13]): 5 |
| > 1000 | CCO/C(O)=C1\C(C[S+]([O-])c2ccccc2)=NC(C)=C(C#N)C1c1ccccc1Cl (stereo not drawn) | 540 nM | 910 nM |  |
| 1100 | CCO/C(O)=C1\C(C[S+]([O-])c2ccncc2)=NC(C)=C(C#N)C1c1ccccc1C(F)(F)F (stereo not drawn) | inactive | 1200 nM |  |
| 205 | CCO/C(O)=C1\C(CSc2ccc(NC(C)=O)cc2)=NC(C)=C(C#N)C1c1ccccc1C(F)(F)F (stereo not drawn) | 260 nM | inactive |  |
| > 1000 | CC1=C(C#N)C(c2ccccc2C(F)(F)F)/C(=C(\O)OCCN2CCCCC2)C(C[S+]([O-])c2ccccc2)=N1 (stereo not drawn) |  |  | EC25 (Rattus norvegicus [4]): inactive; EC25 (Rattus norvegicus [1]): inactive |
| 1000 | CCO/C(O)=C1\C(CS(=O)(=O)c2ccc(N)cc2)=NC(C)=C(C#N)C1c1ccccc1C(F)(F)F (stereo not drawn) | 940 nM | 840 nM | Vasorelaxant effect (Oryctolagus cuniculus [5]): 38; Vasorelaxant effect (Oryctolagus cuniculus [6]): 2; Vasorelaxant effect (Oryctolagus cuniculus [7]): 2; Vasorelaxant effect (Oryctolagus cuniculus [8]): 2; Vasorelaxant effect (Oryctolagus cuniculus [9]): 69; Vasorelaxant effect (Oryctolagus cuniculus [10]): 5; Vasorelaxant effect (Oryctolagus cuniculus [11]): 5; Vasorelaxant effect (Oryctolagus cuniculus [13]): 2 |
| > 1000 | CO/C(O)=C1\C(C[S+]([O-])c2ccccc2)=NC(C)=C(C#N)C1c1ccccc1C(F)(F)F (stereo not drawn) | 1480 nM | 260 nM |  |
| > 1000 | CCO/C(O)=C1\C(C[S+]([O-])c2ccccc2F)=NC(C)=C(C#N)C1c1ccccc1C(F)(F)F (stereo not drawn) | 360 nM | 930 nM |  |
| 500 | CC1=C(C#N)C(c2ccccc2C(F)(F)F)/C(=C(\O)OC(C)C)C(C[S+]([O-])c2ccccc2)=N1 (stereo not drawn) | 240 nM |  | EC25 (Rattus norvegicus [1]): inactive |
| > 1000 | CCO/C(O)=C1\C(CS(=O)(=O)c2ccccc2F)=NC(C)=C(C#N)C1c1ccccc1C(F)(F)F (stereo not drawn) | 90 nM | 390 nM |  |
| 91 | CCO/C(O)=C1\C(CS(=O)(=O)c2ccc(Cl)cc2)=NC(C)=C(C#N)C1c1ccccc1C(F)(F)F (stereo not drawn) | 550 nM |  | EC25 (Rattus norvegicus [1]): inactive |
| > 1000 | CCO/C(O)=C1\C(CS(=O)(=O)c2ccccc2C)=NC(C)=C(C#N)C1c1ccccc1C(F)(F)F (stereo not drawn) | 470 nM | 320 nM |  |
| > 500 | CCO/C(O)=C1\C(CS(=O)(=O)c2ccccc2Cl)=NC(C)=C(C#N)C1c1ccccc1C(F)(F)F (stereo not drawn) | 350 nM | 360 nM |  |
